Test results: ChEMBL document CHEMBL1158173, “Carbodithioic acid esters of fluoxetine, a novel class of dual-function spermicides” (2008)
In brackets after ≈: the same amount, converted by molar mass. Activity calls are given as the source filed them. No cut-off for these calls is given here.

Key:
Assay type in all cases: functional
Aspergillus fumigatus = assay: Antifungal activity against Aspergillus fumigatus after 48 hrs by broth microdilution technique
Candida albicans [1] = assay: Antifungal activity against Candida albicans after 48 hrs by broth microdilution technique
Sporothrix schenckii = assay: Antifungal activity against Sporothrix schenckii after 48 hrs by broth microdilution technique
Cryptococcus neoformans = assay: Antifungal activity against Cryptococcus neoformans after 48 hrs by broth microdilution technique
Trichomonas vaginalis = assay: Antitrichomonas activity against Trichomonas vaginalis after 48 hrs by trypan blue staining
Method in brief: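 Trichomonas vaginalis was grown in TYM medium and used in log phase, one day after routine subculture. Compounds in DMSO stock were serially diluted in TYM medium, with DMSO/TYM as vehicle control. Wells received 5 × 10³ trophozoites and were incubated anaerobically at 37 °C. Viability was scored daily by trypan blue and cell counts, and MIC was read at 48 h. Finer dilutions were then retested, and the final MIC was taken from a concentration versus viable-trophozoite-number curve.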

Candida parapsilosis [2] = assay: (§1) Antifungal activity against Candida parapsilosis ATCC 22019 after 48 hrs by broth microdilution technique; conditions: for MIC: Lodderomyces parapsilosis, ATCC 22019, 48 h
[3] = (§2) Spermicidal activity in liquefied human semen assessed as drug level required to kill 100% sperm in 20 seconds
[4] = test system: Trichophyton mentagrophytes; assay: Antifungal activity against Trichophyton mentagrophytes after 48 hrs by broth microdilution technique
Sperm = assay: as §2
Candida albicans [5] = assay: Antifungal activity against Candida albicans ATCC 6019 after 48 hrs by broth microdilution technique; conditions: ATCC 6019, 48 h
Candida albicans [6] = assay: Antifungal activity against Candida albicans MTCC 1346 after 48 hrs by broth microdilution technique; conditions: MTCC 1346, 48 h
Candida albicans [7] = assay: Antifungal activity against Candida albicans ATCC 10231 after 48 hrs by broth microdilution technique; conditions: ATCC 10231, 48 h
Candida parapsilosis [8] = assay: as §1; conditions: Lodderomyces parapsilosis, ATCC 22019, 48 h
Candida albicans [9] = assay: Antifungal activity against Candida albicans MTCC 183 after 48 hrs by broth microdilution technique; conditions: MTCC 183, 48 h
Candida albicans [10] = assay: Antifungal activity against Candida albicans ATCC 66027 after 48 hrs by broth microdilution technique; conditions: ATCC 66027, 48 h
Pichia kudriavzevii = assay: Antifungal activity against Candida krusei ATCC 6258 after 48 hrs by broth microdilution technique; conditions: ATCC 6258, 48 h
Candida albicans [11] = assay: Antifungal activity against Candida albicans ATCC 10453 after 48 hrs by broth microdilution technique; conditions: ATCC 10453, 48 h

Row | Structure (SMILES) | MIC (Aspergillus fumigatus) | MIC (Candida albicans [1]) | MIC (Cryptococcus neoformans) | MIC (Trichomonas vaginalis) | MIC (Candida parapsilosis [2]) | MEC [3] | MIC [4] | Activity (Aspergillus fumigatus) | Activity (Candida albicans [1]) | Activity (Sporothrix schenckii) | Activity (Cryptococcus neoformans) | Activity (Candida parapsilosis [2]) | Activity [4] | further results
1 | CN(CCC(Oc1ccc(C(F)(F)F)cc1)c1ccccc1)C(=S)SCCCl (centres undefined) | 50 µg/mL (≈ 112 µM) | 50 µg/mL (≈ 112 µM) | 50 µg/mL (≈ 112 µM) | > 200 µg/mL | 25 µg/mL (≈ 55.8 µM) | 1% | 12.5 µg/mL (≈ 27.9 µM) | – | – | – | – | – | – | MIC (Sporothrix schenckii): 25 µg/mL (≈ 55.8 µM)
2 | CN(CCC(Oc1ccc(C(F)(F)F)cc1)c1ccccc1)CC(O)CSC(=S)N1CCCC1 (centres undefined) | – | – | – | – | – | – | – | inactive | inactive | inactive | inactive | inactive | inactive | Activity (Sperm): inactive
3 | OC(Cn1cncn1)(Cn1cncn1)c1ccc(F)cc1F [FLUCONAZOLE] | – | 0.5 µg/mL (≈ 1.63 µM) | – | – | – | – | – | – | – | – | – | – | – | MIC (Candida albicans [5]): 0.25 µg/mL (≈ 0.816 µM); MIC (Candida albicans [6]): 2 µg/mL (≈ 6.53 µM); MIC (Candida albicans [7]): 1 µg/mL (≈ 3.27 µM); MIC (Candida parapsilosis [8]): 1 µg/mL (≈ 3.27 µM); MIC (Candida albicans [9]): 0.5 µg/mL (≈ 1.63 µM); MIC (Candida albicans [10]): 0.25 µg/mL (≈ 0.816 µM); MIC (Pichia kudriavzevii): 4 µg/mL (≈ 13.1 µM); MIC (Candida albicans [11]): 1 µg/mL (≈ 3.27 µM)
4 | CCN(CC)CC(O)CSC(=S)N(C)CCC(Oc1ccc(C(F)(F)F)cc1)c1ccccc1 (centres undefined) | 50 µg/mL (≈ 97.1 µM) | – | – | > 200 µg/mL | 50 µg/mL (≈ 97.1 µM) | 0.5% | 25 µg/mL (≈ 48.6 µM) | – | inactive | inactive | inactive | – | – | –
5 | CN1CCN(CC(O)CSC(=S)N(C)CCC(Oc2ccc(C(F)(F)F)cc2)c2ccccc2)CC1 (centres undefined) | 25 µg/mL (≈ 46.2 µM) | 50 µg/mL (≈ 92.3 µM) | 25 µg/mL (≈ 46.2 µM) | 12 µg/mL (≈ 22.2 µM) | 50 µg/mL (≈ 92.3 µM) | 0.5% | 25 µg/mL (≈ 46.2 µM) | – | – | – | – | – | – | MIC (Sporothrix schenckii): 25 µg/mL (≈ 46.2 µM)
6 | CN(CCC(Oc1ccc(C(F)(F)F)cc1)c1ccccc1)C(=S)SCc1ccccc1 (centres undefined) | – | – | – | > 200 µg/mL | – | 1% | – | inactive | inactive | inactive | inactive | inactive | inactive | –
7 | CN(CCC(Oc1ccc(C(F)(F)F)cc1)c1ccccc1)C(=S)SCCN1CCCCC1 (centres undefined) | 12.5 µg/mL (≈ 25.2 µM) | 3.12 µg/mL (≈ 6.28 µM) | 1.56 µg/mL (≈ 3.14 µM) | 13.5 µg/mL (≈ 27.2 µM) | 1.56 µg/mL (≈ 3.14 µM) | 1% | 6.25 µg/mL (≈ 12.6 µM) | – | – | – | – | – | – | MIC (Sporothrix schenckii): 6.25 µg/mL (≈ 12.6 µM)
8 | CN(CCC(Oc1ccc(C(F)(F)F)cc1)c1ccccc1)C(=S)[S-].[Na+] (centres undefined) | – | – | 25 µg/mL | 96 µg/mL | – | 1% | – | inactive | inactive | inactive | – | inactive | inactive | –
9 | CN(CCC(Oc1ccc(C(F)(F)F)cc1)c1ccccc1)C(=S)SCC(O)CN1CCCCC1 (centres undefined) | – | – | – | – | 50 µg/mL (≈ 94.9 µM) | – | 50 µg/mL (≈ 94.9 µM) | inactive | inactive | inactive | inactive | – | – | Activity (Sperm): inactive
10 | CN(CCC(Oc1ccc(C(F)(F)F)cc1)c1ccccc1)C(=S)SCCN1CCOCC1 (centres undefined) | – | – | – | – | – | – | – | inactive | inactive | inactive | inactive | inactive | inactive | Activity (Sperm): inactive
11 | CN(CCC(Oc1ccc(C(F)(F)F)cc1)c1ccccc1)C(=S)SCC(O)CN1CCCCCC1 (centres undefined) | 25 µg/mL (≈ 46.2 µM) | 50 µg/mL (≈ 92.5 µM) | – | > 200 µg/mL | 50 µg/mL (≈ 92.5 µM) | 0.5% | 25 µg/mL (≈ 46.2 µM) | – | – | inactive | inactive | – | – | –
12 | CCCCCCCCCc1ccc(OCCOCCOCCOCCOCCOCCOCCOCCOCCO)cc1 [NONOXYNOL 9] | – | – | – | 23 µg/mL (≈ 37.3 µM) | 50 µg/mL (≈ 81.1 µM) | 0.05% | – | inactive | inactive | inactive | inactive | – | inactive | –
